Measured values as given in article PMC3825517 (Nature structural & molecular biology, 2013).

What was measured:
[1] = biological target: T1, DinF-BH (Halalkalibacterium halodurans, UniProt Q9KAX3); assay: Fluorescence polarization assay of R6G binding to purified DinF-BH; design: species or system Bacillus halodurans
T1 sequence (Q9KAX3 1-464): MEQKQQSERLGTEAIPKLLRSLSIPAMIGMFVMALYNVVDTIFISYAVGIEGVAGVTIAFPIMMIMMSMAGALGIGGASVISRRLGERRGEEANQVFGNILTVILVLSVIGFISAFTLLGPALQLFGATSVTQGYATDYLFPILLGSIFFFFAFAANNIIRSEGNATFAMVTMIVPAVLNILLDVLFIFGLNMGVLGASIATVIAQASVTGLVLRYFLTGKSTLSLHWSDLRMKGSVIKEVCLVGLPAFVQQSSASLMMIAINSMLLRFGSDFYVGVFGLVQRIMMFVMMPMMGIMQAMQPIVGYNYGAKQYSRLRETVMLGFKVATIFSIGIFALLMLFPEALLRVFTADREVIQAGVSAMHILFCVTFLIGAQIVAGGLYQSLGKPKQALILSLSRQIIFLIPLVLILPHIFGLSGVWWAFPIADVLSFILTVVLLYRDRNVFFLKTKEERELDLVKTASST

[2] = biological target: T2, DinF-BH D40N mutant (Halalkalibacterium halodurans, UniProt Q9KAX3, D40N); assay: Fluorescence polarization assay of R6G binding to purified D40N mutant; design: species or system Bacillus halodurans
T2 sequence (Q9KAX3 1-464 D40N): T1 sequence (Q9KAX3 1-464)
In short: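 Each protein concentration was read after a 10-min incubation. Kd comes from the binding isotherm, three titrations, SD. For pH dependence the binding solutions spanned pH 5.5–9.0, fitted to Kd = (1 + [H+]/Ki)Kmin.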

[3] = biological target: T1, DinF-BH; assay: Drug-H+ antiport assay in everted membrane vesicles containing DinF-BH; assay type: biochemical, Bacillus halodurans; details: 250 μM TPP, acridine orange fluorescence
[4] = system: NorM-NG; assay: Drug-H+ antiport assay in everted membrane vesicles containing NorM-NG; assay type: biochemical, Neisseria gonorrhoeae; details: 250 μM TPP, acridine orange fluorescence
[5] = biological target: T1, DinF-BH; assay: Fluorescence measurement of H+-release upon drug binding; assay type: biochemical, Bacillus halodurans; details: 4 μM protein, 250 μM TPP, fluoresceine pH indicator, repeated three times
In short: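 Purified transporter was dialysed against 10% (vol/vol) glycerol, 50 mM NaCl and 0.03% (wt/vol) DDM, then diluted to 4 μM in the same buffer with 2 μM fluoresceine as pH indicator. The sample was stirred, and fluorescence was read at excitation 494 nm and emission 521 nm. TPP was added to 250 μM. Three repeats.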

For `C(=NC1CCCCC1)=NC1CCCCC1` [dicyclohexylcarbodiimide], the “effect of treatment of DinF-BH on the binding of R6G” value ([1]; treatment of DinF-BH with the chemical) was “abolished the binding of R6G”.

With `CC/N=c1\cc2oc3cc(NCC)c(C)cc3c(-c3ccccc3C(=O)OCC)c-2cc1C` [R6G, rhodamine 6G] the Kd [1] was 3.1 ± 0.4 µM and the Kd [2] was 107 ± 4.1 µM.

In the case of `c1ccc([P+](c2ccccc2)(c2ccccc2)c2ccccc2)cc1` [TPP, tetraphenylphosphonium], the “H+ efflux (fluorescence dequenching) on addition of substrate, DinF-BH vesicles” value [3] is reported as “elicited efflux of H^+”, the “H+ efflux (fluorescence dequenching) on addition of substrate, NorM-NG vesicles” value [4] is reported as “no response” and the “stoichiometry of H+ released per DinF-BH upon drug binding” value [5] is reported as 1.00 ± 0.07 H^+ per DinF-BH.
